The text below walks through data of the EternaBench riboswitch data.

By apparent Kd is commonly meant a dissociation constant that holds for the conditions of the assay.

In the data set the test system is MS2 coat protein. In words: apparent Kd, MS2 coat protein; higher = weaker binding; RNA-MaP array; FMN 200 µM where present. In outline: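 Green signal from SNAP-549-labelled MS2 coat protein was normalised to red-channel RNA signal and to the median Fmax of control clusters. The protein was titrated from 0.7 or 1.5 nM, doubling to 3 µM, without and then with constant ligand, over designs transcribed by stalled E. coli RNA polymerase on Illumina sequencing-chip clusters, in 100 mM Tris-HCl pH 7.5, 80 mM KCl, 4 mM MgCl2, BSA, DTT, yeast tRNA and Tween-20. The apparent Kd is the median of filtered per-cluster binding-curve fits.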

Setting [1] is: designed as: OFF switch for flavin mononucleotide, no ligand.
Setting [2] is: ligand present: flavin mononucleotide, designed as: OFF switch for flavin mononucleotide.
Where [3] appears, read: designed as: ON switch for flavin mononucleotide, no ligand.
Setting [4] is: ligand present: flavin mononucleotide, designed as: ON switch for flavin mononucleotide.

“GGUGCGUGUGUGAGGAUAUGCUGGUCCUUGGAUCAGCAGAAGGCACAUGAGGAUCACCCAUGUGGUGUCGUACC”: the “apparent Kd” value reads like this: under setting [1], 490 nM; under setting [2], 24.8 nM. Taken in the same sequence, the figures for “UAGGUACGAGGAUAUACAUAGAUACAGACACAUGUAGAUGUACAUGAGGAUCACCCAUGUAGAAGGCGUAUAUA” were 67.8 nM and 237 nM. On to “UCAAAGCCAUUUUGGCGAGUCACAUGAGGAUCACCCAUGUAACAGGAUAUCGAUUGGCUUCCCGGCGAGAAGGGUUACUAGGGA”, for which the “apparent Kd” value under setting [1] was 10.8 nM and the “apparent Kd” value under setting [2] amounted to 15.5 nM. Taken in the same sequence, the figures for “ACUGCAUAGGCAGGAUAUGCAAAAGCAGAUGCAAAGCAUUUGAAUAACACAUGAGGAUCACCCAUGUAGAAGGGCCUGUGCAGU” were 20.1 nM and 20.2 nM. The corresponding values for “GUGUCCUUAGGAUAUGUUGAGUUAUACAUGAGGAUCACCCAUGUUCCUCGGUAUUGGUCCAUAGAAGGAAGGUUGC” are 346 nM and 337 nM. For “GCUAGUAUUGCAGGAUAUUGUGUUUAAUUAUGGCAAGAAGGGCAUUACAUGAGGAUCACCCAUGUUUUCCUUAGUCAUACUAGC”, the “apparent Kd” value by setting is: under setting [1], 5.57 nM; under setting [2], 6.63 nM.

As for “AUCCGACAUGUAGGAUAUGCGUGGCGAAGCUAUGCAGAAGGACAUGAGGAUCACCCAUGUUUUACCGUCUGCGUACAGACGGUG”, the “apparent Kd” value runs as follows: under setting [1], 286 nM; under setting [2], 240 nM. “GUAGCUAUCGGAGGAUAUCCUCAGCGGAAACGCACAUGAGGAUCACCCAUGUAAAUAAAUAAUUAAGAGAAGGCCGAUAGCUAC”: the “apparent Kd” value runs as follows: under setting [3], 706 nM; under setting [4], 55 nM.

For the sequence “GGAUUACAUGAGGAUCACCCAUGUGAGGAUAUCGAUGUCCUCAAUAAAGUGCGGGACUCGAGAAGGCACUUGGA”, the “apparent Kd” value under setting [1] is 63 nM and the “apparent Kd” value under setting [2] was 83 nM.

On to “GCUCGUAGACAGAAGGCGACAUGAGGAUCACCCAUGUUGGCUCGGGUAUGACCAAUCCGCAUGAUCGAGGAUAUGUCCGCGGGC”, for which the “apparent Kd” value runs as follows: under setting [1], 287 nM; under setting [2], 16.4 nM. Taken in the same sequence, the figures for “UGAUCGAAAGAUCAUAGAUUCUGCUAGGAUAUGCAGAAGUUGCGCUUUACAUGAGGAUCACCCAUGUAGAAGGAGUAGAGUCUA” were 6.59 nM and 6.78 nM. On to “GGUGCUAUGUAGAAGGCAGAUCUGAUUCAGAUCUGAGGAUAUACAUGAGGAUCACCCAUGUUAUGCACCAGCACGAGAGUGCAU”, for which the “apparent Kd” value reads like this: under setting [1], 13.5 nM; under setting [2], 35.1 nM. Taken in the same sequence, the figures for “GGAUGACAAAGUCAUCCUAAACGAACAUGAGGAUCACCCAUGUAGGAUAUGGUACUCAAAGAGUACCAGAAGGACAUGUGCCUU” were 33.7 nM and 200 nM. “UCAUUAGCGGGCGGGUCGGUUGGACAUGAGGAUCACCCAUGUAGAAGGACCGGUGGACUCCGGCGGUAGGAUAUACAUUUGGUG”: the “apparent Kd” value under setting [1] came out at 22 nM and the “apparent Kd” value under setting [2] was determined as 30.7 nM.

As for “UAUUGAUAAUAUCUUCACAUGAGGAUCACCCAUGUCGCUCGACAGGAUAUAUUUUAUUUGUUUAAGUAGAAGGGUCGCAGAUUU”, the “apparent Kd” value by setting is: under setting [3], 165 nM; under setting [4], 142 nM. As for “GCCAGUUAUGUAGGAUAUGCGCGGCGAGCCUGAGCAGAAGGACAUGAGGAUCACCCAUGUGUUGCGGUUUGAGUACUAAUCGCU”, the “apparent Kd” value by setting is: under setting [1], 31.5 nM; under setting [2], 171 nM. The corresponding values for “GUCUUACAUGAGGAUCACCCAUGUGAGGAUAUCCGCGGCGCCGGGUUUCCGGCGCCGCGGAGAAGGCGCGUGUU” are 19.2 nM and 22.3 nM. In the case of “CGGAAUUGUACAGGAUAUGAGGGUACCUGAGCCUCAGAAGGGUAGACCGACAUGAGGAUCACCCAUGUAUGCGGAUAACGUCCG”, the “apparent Kd” value reads like this: under setting [3], 1180 nM; under setting [4], 592 nM. With “CUCAUGAGAGGAUAUACAUGAGGAUCACCCAUGUGGUUAUCUCCUCGGGCUCCAUUACGUAGAAGGCUCAUUUG”, the “apparent Kd” value is, setting by setting: under setting [1], 33.9 nM; under setting [2], 90.6 nM. As to “AGCUGGUGACAGCAUCCAUCAAAACAUGAGGAUCACCCAUGUAGAAGGCUGUACGGUUACCGUACAGAGGAUAUACAAUGAUGA”, the “apparent Kd” value runs as follows: under setting [1], 16.3 nM; under setting [2], 27.3 nM.

As to “GUUGGGUGUCAUGUCGCACAUGAGGAUCACCCAUGUAAGAGGUAGGAUAUCCACGAGUAACAAGAGGAGAAGGGCCGUCAGCGU”, the “apparent Kd” value is 25.8 nM under setting [1] and 32.2 nM under setting [2]. Consider “UAUUAUGUCAGAGGAUAUAUAAAUAAAUUUAUAACAUGAGGAUCACCCAUGUACUUUAGUAUGAGGUAGAAGGUUGAUAAGAUA”, for which the “apparent Kd” value reads like this: under setting [3], 45.4 nM; under setting [4], 26.8 nM.

Take “GGAUAGGAAAGAGGAUAUACGUGCUAGAGAUACUAGCAAAAUUUCCUCACAUGAGGAUCACCCAUGUAGAAGGCUGUCCUAUCG”: the “apparent Kd” value by setting is: under setting [1], 5.95 nM; under setting [2], 38.9 nM.

In the case of “GAGCUAUGAGGAUAUGCAUAUAUACGGUUUCGUGUGGUACUACAUGAGGAUCACCCAUGUAGAAGGCGUGGCAG”, the “apparent Kd” value was determined as 17.4 nM under setting [1] and 17.9 nM under setting [2].

Turning to “UCAAAGAGAUCGAACGGGAGGCGUAAGGAUAUGCACAUGAGGAUCACCCAUGUCUACGAAAGUAGGCAGAAGGUACGCGGGAUU”, the “apparent Kd” value was determined as 253 nM under setting [3] and 30.6 nM under setting [4].

On to “GUGGAGGGUUGAGGAUAUUGAAUACAUAUGUUUAACAUGAGGAUCACCCAUGUGGGUUGCGGUAUCGAGAAGGUAAAUUGCUGG”, for which the “apparent Kd” value was determined as 97.2 nM under setting [3] and 109 nM under setting [4]. The corresponding values for “CAGGGUUCGUGAAUAAGCUAGCUUCGAGAAGGGCCACAUGAGGAUCACCCAUGUCAGCGAAAACGGCAGGAUAUCGAGGGUGAG” are 147 nM and 48.4 nM.

On to “GGCUCAGUGACAUGAGGAUCACCCAUGUGGCUCAUUCAACGCAGAAGGCACAAGGGAACACCUCGUGAGGAUAUGCAAGUAGAC”, for which the “apparent Kd” value is, setting by setting: under setting [3], 367 nM; under setting [4], 36.7 nM. Turning to “GGAUAGGACAGAGGAUAUACGUGCUAGAGAUACUCGCAAAAUUUCCUCACAUGAGGAUCACCCAUGUAGAAGGCUGUCCUAUCG”, the “apparent Kd” value was 93 nM under setting [1] and 436 nM under setting [2]. Taken in the same sequence, the figures for “AAGGCGCUAGCAGGAUAUGUACAUGAGGAUCACCCAUGUAAAUCUGUAUCUGGUGAAGCGCAAGUAUAGAAGGGCUAACGCUGG” were 4.71 nM and 6.2 nM. Consider “GGGCAUAUUACAUGAGGAUCACCCAUGUCAGAAAGGGUAAUCAGAAGGUACUAUUAGAGAAAGAGUAAGGAUAUGAUUAUGCCC”, for which the “apparent Kd” value by setting is: under setting [3], 486 nM; under setting [4], 40.6 nM.

For “UAACAAAUUGUCAGGAUAUCAGUCCCGGCCCAGAUUGAGAAGGGACAUGAGGAUCACCCAUGUAUGAUUCUCAG”, under setting [2], the “apparent Kd” value was 114 nM. For the sequence “GGCGAUCAGGCUAACAUGAGGAUCACCCAUGUGGACUCAUGGUAGGAUAUGCUGUACUUUGUACAGCAGAAGGGCCGGAGAGCC”, the “apparent Kd” value runs as follows: under setting [3], 46.1 nM; under setting [4], 187 nM.

Turning to “GUAAGCGUAGGAUAUACAUGAGGAUCACCCAUGUCAGUUUUGCACUCUCGGGUGUGCUGUAGAAGGGCGUUACU”, the “apparent Kd” value runs as follows: under setting [1], 172 nM; under setting [2], 208 nM.

As to “UGCAGGCGAGGAUAUGCUCGGGUUGCUUGUCGAGAGGAUGCACAUGAGGAUCACCCAUGUAGAAGGUGUCUAUG”, the “apparent Kd” value is 47.5 nM under setting [1] and 56.2 nM under setting [2]. Taken in the same sequence, the figures for “AUUUAAUUUAAUAAGAUCACAUGAGGAUCACCCAUGUAUAUAUAGGAUAUCAGCUCGUGUAGAGCUGAGAAGGAUAUAUACUAU” were 316 nM and 204 nM. The corresponding values for “AGCGUGUUAGGAUAUACACGACGCUGGGUAGCUAGCGGAGGGUAGAAGGGACAUGAGGAUCACCCAUGUUCGGG” are 74.1 nM and 105 nM.

For “AUAAAACAUGAGGAUCACCCAUGUAGACACGAUGGAGGAUAUACUAGAUCGAAAGAUCUAGUAGAAGGCCGACGUA”, the “apparent Kd” value runs as follows: under setting [3], 21.3 nM; under setting [4], 22.8 nM. As to “ACAGGUGCAGGAUAUACAUGAGGAUCACCCAUGUGAUUAGCAGUCCUCGGACUGCAAUGUAGAAGGGCACCUGU”, the “apparent Kd” value reads like this: under setting [1], 327 nM; under setting [2], 1120 nM. The corresponding values for “UUCGUGCAGCUUUGCUGUACGAGUACAUGAGGAUCACCCAUGUAGGAUAUGGUACGCUUUGCGUGCUAGAAGGAUAUGUGUAGC” are 33 nM and 37 nM. The corresponding values for “CCAGACGUUGUAGGAUAUCUGAAAGGAAGUGUAAGAGAAGGAUAGUGUCUGUAAAACAUGAGGAUCACCCAUGUGGGCGCAUCC” are 19.6 nM and 61.9 nM. Taken in the same sequence, the figures for “CAGUACUGAGGAUAUACAUGAGGAUCACCCAUGUGUUCCUUGUAGGAUAUGCGCAAAAGUAGAAGGCAGAAGGAGAUGUGCCUA” were 6.59 nM and 6.3 nM.

For the sequence “UAUAUAUAGUAAGGAUAUAUAUUUAUUUUAUAAAUAGAAGGUACAGACAUGAGGAUCACCCAUGUUAUAAUAUGGACAUGUGGA”, the “apparent Kd” value amounted to 52.5 nM under setting [1] and 69.4 nM under setting [2].

For the sequence “AAUAUGUUGCAGAAGGUUAUUUUUAUAACGUUCCUCUUGACAUGAGGAUCACCCAUGUAAUUGUUGAAGGAUAUGCAAUAUAUU”, the “apparent Kd” value came to 6.69 nM under setting [1] and 6.18 nM under setting [2]. Turning to “AGAAAACAUGAGGAUCACCCAUGUGAGGAUAUCGAUGUCCAAGCCCGGGUGCGGGACUCGAGAAGGCACUUGGG”, the “apparent Kd” value turned out to be 55.7 nM under setting [1] and 36.8 nM under setting [2]. With “CACUCACAUGAGGAUCACCCAUGUCCUAGGAGGUCAGGAUAUAGCUCGGAUGCGUUGAGGCUAGAAGGGACAGGUU”, the “apparent Kd” value under setting [3] is 79.5 nM and the “apparent Kd” value under setting [4] worked out at 88.6 nM. Taken in the same sequence, the figures for “AAAAUAAGAACAGGAUAUGUGGGUUCGAAGAGCAAAACUCUCCACAUGAGGAUCACCCAUGUGCCACAGAAGGGUUCGGGUGAU” were 66.9 nM and 12.4 nM.

Consider “GGACGUCACAUUUACAUGAGGAUCACCCAUGUCUCUUGAUAUGAGGAUAUGUAUACGAAUCGUAUACAGAAGGCAUGGACGUCC”, for which the “apparent Kd” value stood at 71.7 nM under setting [3] and 29.8 nM under setting [4].
